Experimental data reported in ChEMBL document CHEMBL1158067, “Phenolic glycosides with antioxidant activity from the stem bark of Populus davidiana” (J Nat Prod, 2006).

Experiment: ABTS radical scavenging activity assessed as Trolox equivalent antioxidant capacity index
Format: physicochemical
Method in brief: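 ABTS radical cation generated from 7 mM ABTS in water plus potassium persulfate (final 2.45 mM), held in the dark at room temperature for 16 h, then diluted with water to A734 0.700 ± 0.020. Diluted radical mixed with compound or Trolox standard in MeOH (final 0–20 µM), kept at ambient temperature. A734 read exactly 6 min after mixing, solvent blanks included. Compounds were dosed to give 10–80% inhibition. Percent absorbance decrease was plotted against concentration and referenced to Trolox.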

Activity | Structure (SMILES)
0.8 | Cc1cc(C(C)(C)C)c(O)c(C(C)(C)C)c1 [BUTYLATED HYDROXYTOLUENE]
1.98 | O=C(O)/C=C/c1ccc(O)c(O)c1 [CAFFEIC ACID]
1.27 | O=C(/C=C/c1ccc(O)cc1)O[C@H]1[C@H](OC2CCCCC2O)O[C@H](CO)[C@@H](O)[C@@H]1O (some centres not stated) [GRANDIDENTATIN]
2.07 | O=C(/C=C/c1ccc(O)cc1)OCc1cc(O)ccc1O[C@@H]1O[C@H](CO)[C@@H](O)[C@H](O)[C@H]1O [POPULOSIDE A]
1.13 | O=C(/C=C/c1ccc(O)cc1)OCc1ccccc1O[C@@H]1O[C@H](CO)[C@@H](O)[C@H](O)[C@H]1O [POPULOSIDE B]
1.55 | COc1cc(/C=C/C(=O)OCc2ccccc2O[C@@H]2O[C@H](CO)[C@@H](O)[C@H](O)[C@H]2O)ccc1O [POPULOSIDE C]
1.67 | O=C(/C=C/c1ccc(O)c(O)c1)OCc1ccccc1O[C@@H]1O[C@H](CO)[C@@H](O)[C@H](O)[C@H]1O [POPULOSIDE]
0.21 | OCc1ccccc1O[C@@H]1O[C@H](CO)[C@@H](O)[C@H](O)[C@H]1O [SALICIN]
1.01 | O=C(OCc1cc(O)ccc1O[C@@H]1O[C@H](CO)[C@@H](O)[C@H](O)[C@H]1O)c1ccccc1 [SALIREPOSIDE]
0.12 | O=C(O[C@H]1[C@H](Oc2ccccc2COC(=O)C2(O)C=CCCC2=O)O[C@H](CO)[C@@H](O)[C@@H]1O)c1ccccc1 (some centres not stated) [TREMULACIN]
0.24 | O=C(O[C@H]1[C@H](Oc2ccccc2CO)O[C@H](CO)[C@@H](O)[C@@H]1O)c1ccccc1 [TREMULDIN]

Structure (SMILES) | Activity
O=C(/C=C/c1ccc(O)cc1)O[C@@H]1O[C@H](CO)[C@@H](O)[C@H](O)[C@H]1O | 0.78
